Activity calls are given as the source filed them. The calls are words filed in the database; no cut-off is given here.

In general, Kd refers to the constant that tells how readily two partners part at equilibrium. Broadly, the inhibition is how much of the control response was suppressed. A lower inhibition goes with little suppression. As a reminder, the IC50 is the concentration that gives 50% inhibition. Low readings indicate greater potency, high ones weaker potency.

Data set [1] deals with T1, NAD-dependent protein deacetylase sirtuin-3, mitochondrial (Homo sapiens, UniProt Q9NTG7).
T1 sequence (Q9NTG7 whole entry): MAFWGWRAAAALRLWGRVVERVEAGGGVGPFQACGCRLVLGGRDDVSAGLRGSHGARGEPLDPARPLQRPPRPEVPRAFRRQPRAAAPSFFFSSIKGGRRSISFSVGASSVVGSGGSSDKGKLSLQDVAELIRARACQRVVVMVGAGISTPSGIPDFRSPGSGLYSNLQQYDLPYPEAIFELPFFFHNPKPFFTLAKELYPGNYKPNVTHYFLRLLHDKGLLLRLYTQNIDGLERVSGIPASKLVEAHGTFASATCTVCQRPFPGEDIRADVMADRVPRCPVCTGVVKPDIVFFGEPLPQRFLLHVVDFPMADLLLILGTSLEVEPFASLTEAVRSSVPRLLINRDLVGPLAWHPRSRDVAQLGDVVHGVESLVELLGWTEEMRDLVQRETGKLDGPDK
Kind of data set: Binding affinity to N-terminal his-tagged human SIRT3 (114 to 380 residues) assessed as dissociation constant by SPR analysis. A digest of the protocol: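 SPR with SIRT3 amine-coupled to the chip (sodium acetate pH 4.0; 1500–4000 RU). Analytes diluted to 200 μM in HBSP (20 mM Hepes, 150 mM NaCl, 0.005% P20; 2% DMSO), injected at 5, 10, 20, 40, 80 μM at 30 μL/min. Dissociation after 180 s. Reference chip lacked ligand. Apparent KD by Scatchard analysis. Run twice.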

For data set [2], the target named is T2, NAD-dependent protein deacetylase sirtuin-3, mitochondrial (Homo sapiens) (UniProt Q9NTG7).
T2 sequence (whole entry): T1 sequence (Q9NTG7 whole entry)
Kind of data set: Activation of human SIRT3 overexpressing in human MDA-MB-231 cells assessed as increase in acK68-MnSOD deacetylation level at 50 uM incubated for 4 hrs by Western blot analysis assay. In kind it is cell-based. As to conditions: filed as activator. A digest of the protocol:
(§1)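 CAL-62 or MDA-MB-231 cells treated 4 h at 50 μM. Lysed in Tris/NaCl/EDTA/Triton buffer with protease and phosphatase inhibitors. 15 or 50 μg protein resolved by SDS-PAGE, immunoblotted for acK68- or acK122-MnSOD and total MnSOD, ECL detection. Densitometric acetyl/total ratio. SIRT3 inhibitor 3-TYP (1 μM) used as control.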

Data set [3] concerns the target T2, NAD-dependent protein deacetylase sirtuin-3, mitochondrial (Homo sapiens). In words: Activation of human SIRT3 overexpressing in human MDA-MB-231 cells assessed as increase in acK122-MnSOD deacetylation level at 50 uM incubated for 4 hrs by Western blot analysis assay. In kind it is cell-based. Particulars: filed as activator. In short, it runs like this:
as §1

Data set [4] shares this target. Kind of data set: Activation of human SIRT3 overexpressing in human CAL-62 cells assessed as increase in acK122-MnSOD deacetylation level at 50 uM incubated for 4 hrs by Western blot analysis assay. The data set is classed as cell-based. As to conditions: filed as activator. In short, it runs like this:
as §1

The target is the same in data set [5]. In words: Activation of human SIRT3 overexpressing in human MDA-MB-231 cells assessed as increase in acK122-MnSOD deacetylation level at 10 uM incubated for 4 hrs by Western blot analysis assay. As to conditions: filed as activator. In kind it is cell-based. In short, it runs like this:
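MDA-MB-231 cells treated 4 h at 10 μM, lysed, and immunoblotted for acK122-MnSOD and total MnSOD. Densitometric ratio.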
On the technique in general: In western blotting, separated proteins are transferred to a membrane and probed.

In data set [6] the test system is CAL-62. In words: Inhibition of clonogenicity in human CAL-62 cells at 50 uM incubated for 24 to 48 hrs under hypoxia condition by crystal violet staining based assay. The data set is classed as functional. As to conditions: time 24-48 hrs. In short, it runs like this:
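CAL-62 cells at 80–90% confluence treated with 50 μM compound for 24 or 48 h, in normoxia or with 200 μM CoCl2 (hypoxia). 500 cells replated per 100 mm dish and grown about 7 days. Colonies fixed in 4% formaldehyde, stained with 0.5% crystal violet, and counted.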

In data set [7] the test system is CAL-62. Kind of data set: Inhibition of clonogenicity in human CAL-62 cells incubated for 48 hrs under hypoxia condition by crystal violet staining based assay. In kind it is functional, cell-based. Particulars: CAL-62, 48 h. A digest of the protocol: (§2)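 Dose range 1–50 μM for 48 h under CoCl2 (200 μM) hypoxia. 500 surviving cells replated and grown about 7 days (CAL-62) or 10 days (MDA-MB-231). Crystal violet colony counts used to derive IC50/EC50. Three independent experiments.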

The test system of data set [8] is MDA-MB-231. In words: Inhibition of clonogenicity in human MDA-MB-231 cells incubated for 48 hrs under hypoxia condition by crystal violet staining based assay. Particulars: MDA-MB-231, 48 h. In kind it is functional, cell-based. A digest of the protocol:
as §2

Data set [9] has as its system HaCaT. Kind of data set: Cytotoxicity against human HaCaT cells assessed as reduction in cell viability at 10 to 25 uM incubated for 48 hrs by trypan blue exclusion assay. The data set is classed as toxicity, cell-based. Particulars: dose 10-25 µM. In short, it runs like this: (§3)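 HaCaT keratinocytes in DMEM with 10% FBS, treated at 5, 10 and 25 μM for 24 and 48 h. Viability and death scored by trypan blue hemocytometer counting. Three independent experiments.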

For data set [10], the system named is CAL-62. In words: Downregulation of HIF1alpha expression in human CAL-62 cells at 50 uM incubated for 48 hrs under hypoxia condition by Western blot analysis. The data set is classed as functional, cell-based. In short, it runs like this:
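CAL-62 or MDA-MB-231 cells made hypoxic with 200 μM CoCl2 for 24 h, then treated with 50 μM compound for 48 h with CoCl2 retained. Lysates (15 or 50 μg protein) immunoblotted for HIF-1α, EPAS-1 or CA-IX with ACTB, ECL detection. 3-TYP (1 μM) as control.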

Data set [11] concerns MDA-MB-231. In words: Downregulation of ZEB1 gene expression in human MDA-MB-231 cells at 50 uM incubated for 48 hrs by qRT-PCR analysis. The data set is classed as functional, cell-based. In short, it runs like this: (§4)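 MDA-MB-231 cells treated with 50 μM compound for 48 h under normoxia, DMSO vehicle control. qRT-PCR quantified by the 2(−ΔCt) method as fold of control, mean ± SEM. Three independent experiments.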

In data set [12] the test system is MDA-MB-231. Kind of data set: Downregulation of SLUG gene expression in human MDA-MB-231 cells at 50 uM incubated for 48 hrs by qRT-PCR analysis. The data set is classed as functional, cell-based. In short, it runs like this:
as §4
In general terms: Real-time PCR tracks product formation cycle by cycle.

The test system of data set [13] is MDA-MB-231. In words: Inhibition of cell migration in human MDA-MB-231 cells at 50 uM incubated for 48 hrs by scratch assay. The data set is classed as functional. A digest of the protocol: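 Confluent MDA-MB-231 monolayer shifted to serum-depleted medium and scratched with a pipette tip. Treated with 50 μM compound for 48 h, DMSO as control. Migration imaged by phase contrast at two time points and quantified. Mean ± SEM of three independent experiments.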

Data set [14] deals with HaCaT. Kind of data set: Cytotoxicity against human HaCaT cells assessed as reduction in cell viability at 5 to 25 uM incubated for 24 to 48 hrs by trypan blue exclusion assay. As to conditions: dose lower 5 µM, time lower 24 hrs, dose upper 25 µM, time upper 48 hrs. In kind it is toxicity, cell-based. In short, it runs like this:
as §3

With `CCOC(=O)C1=CN(C(=O)c2cc(OC)cc(OC)c2)C=C(C(=O)OCC)C1c1ccccc1`, the Kd in data set [1] turned out to be 79 µM. Besides, the result (in data set [2]; in data set [3]; in [4]; in data set [5]; with CAL-62 [10]; with MDA-MB-231 [11]) was Active. In addition, the inhibition at 50 µM in the data set on CAL-62 [6] was 68%; in the data set with MDA-MB-231 [13], > 75%. The values for the IC50 in the data set with CAL-62 [7] and in the data set with MDA-MB-231 [8] were 5.43 µM and 3.19 µM, respectively. Further, the Activity entry in the data set on HaCaT [9] was “Non-Toxic”. Further, in the data set with MDA-MB-231 [12], the outcome was inactive.

On to `CCOC(=O)C1=CN(C(=O)c2ccc(OC)c(OC)c2)C=C(C(=O)OCC)C1c1ccccc1`, for which, in the data set on HaCaT [14], the Activity result is “Non-Toxic”.
